Assay [1] addresses T1, Epidermal growth factor receptor (Homo sapiens, UniProt P00533). In words: Inhibition of recombinant EGFR (unknown origin) using poly (Glu4, Tyr) as substrate after 60 mins by ADP-glo kinase assay. The method, boiled down:
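ADP-Glo luminescent assay. Each reaction held 30 ng recombinant EGFR, 5 µM ATP and 0.2 µg/µl poly(Glu4,Tyr) in tyrosine kinase buffer with a compound dilution; 60 min at ambient temperature. Stopped with ADP-Glo reagent (40 min), then kinase detection reagent, luminescence read after 30 min. Blank (no enzyme) subtracted; activity expressed as % of the 0 µM reaction. Dilutions run in duplicate.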

The target of assay [2] is T1, Epidermal growth factor receptor. As to the kind of experiment: Inhibition of recombinant EGFR (unknown origin) using poly (Glu4, Tyr) as substrate assessed as inhibition at 1 uM after 60 mins by ADP-glo kinase assay.
Assay [3] shares this target. In words: Inhibition of recombinant EGFR (unknown origin) using poly (Glu4, Tyr) as substrate assessed as inhibition at 10 uM after 60 mins by ADP-glo kinase assay.
Assay [4] has the same target. In words: Inhibition of recombinant EGFR (unknown origin) using poly (Glu4, Tyr) as substrate assessed as inhibition at 30 uM after 60 mins by ADP-glo kinase assay.
Assay [5] has the same target. In words: Inhibition of recombinant EGFR (unknown origin) using poly (Glu4, Tyr) as substrate assessed as inhibition at 100 uM after 60 mins by ADP-glo kinase assay.
The test system of assay [6] is MCF7. In words: Antiproliferative activity against human MCF7 cells at 50 uM after 48 hrs by SRB assay. Conditions: MCF7, 48 h, read-out: GI. In kind it is functional.
Assay [7] has as its system MCF7. In words: Antiproliferative activity against human MCF7 cells at 1 uM after 48 hrs by SRB assay. In kind it is functional. Conditions: MCF7, 48 h, read-out: GI. The method, boiled down:
(§1)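 Cells kept in RPMI-1640 with 2 mM glutamine, 10% FBS, penicillin/streptomycin, 37°C, 5% CO2. Seeded and grown 24 h, then test material in complete medium added and incubated 48 h. Fixed with cold TCA 1 h at 4°C, stained with 0.4% SRB in 1% acetic acid for 30 min, dye dissolved in 10 mM Tris pH 10.4, OD read at 540 nm.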

Assay [8] deals with HCT-116. In words: Antiproliferative activity against human HCT116 cells at 50 uM after 48 hrs by SRB assay. In kind it is functional. Conditions: HCT-116, 48 h, read-out: GI.
In assay [9] the test system is HCT-116. In words: Antiproliferative activity against human HCT116 cells at 20 uM after 48 hrs by SRB assay. Particulars: HCT-116, 48 h, read-out: GI. In kind it is functional. The method, boiled down: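 Cells kept in RPMI-1640 with 2mM glutamine, 10% FBS, streptomycin and penicillin at 37°C, 5% CO2. Seeded cells grown 24 h, then exposed to compound in complete medium for 48 h. Fixed with cold TCA 1 h at 4°C, stained with 0.4% SRB 30 min, bound dye dissolved in 10mM Tris pH 10.4, OD read at 540 nm. Blank-subtracted percent growth inhibition taken against untreated cells as 100%.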

Assay [10] relates to PC-3. As to the kind of experiment: Antiproliferative activity against human PC3 cells at 50 uM after 48 hrs by SRB assay. In kind it is functional. Particulars: PC-3, 48 h, read-out: GI.
Assay [11] deals with PC-3. As to the kind of experiment: Antiproliferative activity against human PC3 cells at 1 uM after 48 hrs by SRB assay. In kind it is functional. Conditions: PC-3, 48 h, read-out: GI. In outline: as §1
Assay [12] has as its system A549. In words: Antiproliferative activity against human A549 cells at 50 uM after 48 hrs by SRB assay. In kind it is functional. Conditions: A549, 48 h, read-out: GI.
In assay [13] the test system is MCF7. In words: Induction of apoptotic bodies formation in human MCF7 cells at 50 nM after 24 hrs by DAPI staining based immunofluorescence microscopy. In kind it is functional, cell-based.
For assay [14], the system named is A549. In words: Antiproliferative activity against human A549 cells at 1 uM after 48 hrs by SRB assay. In kind it is functional. Particulars: A549, 48 h, read-out: GI. The method, boiled down: as §1

The values that follow come from ChEMBL document CHEMBL4002564, “Design, synthesis and cytotoxicity studies of novel pyrazolo[1, 5-a]pyridine derivatives” (Eur J Med Chem, 2017).

The source made the active and inactive calls. The rule behind the calls is not given here.

T1 sequence (P00533 whole entry): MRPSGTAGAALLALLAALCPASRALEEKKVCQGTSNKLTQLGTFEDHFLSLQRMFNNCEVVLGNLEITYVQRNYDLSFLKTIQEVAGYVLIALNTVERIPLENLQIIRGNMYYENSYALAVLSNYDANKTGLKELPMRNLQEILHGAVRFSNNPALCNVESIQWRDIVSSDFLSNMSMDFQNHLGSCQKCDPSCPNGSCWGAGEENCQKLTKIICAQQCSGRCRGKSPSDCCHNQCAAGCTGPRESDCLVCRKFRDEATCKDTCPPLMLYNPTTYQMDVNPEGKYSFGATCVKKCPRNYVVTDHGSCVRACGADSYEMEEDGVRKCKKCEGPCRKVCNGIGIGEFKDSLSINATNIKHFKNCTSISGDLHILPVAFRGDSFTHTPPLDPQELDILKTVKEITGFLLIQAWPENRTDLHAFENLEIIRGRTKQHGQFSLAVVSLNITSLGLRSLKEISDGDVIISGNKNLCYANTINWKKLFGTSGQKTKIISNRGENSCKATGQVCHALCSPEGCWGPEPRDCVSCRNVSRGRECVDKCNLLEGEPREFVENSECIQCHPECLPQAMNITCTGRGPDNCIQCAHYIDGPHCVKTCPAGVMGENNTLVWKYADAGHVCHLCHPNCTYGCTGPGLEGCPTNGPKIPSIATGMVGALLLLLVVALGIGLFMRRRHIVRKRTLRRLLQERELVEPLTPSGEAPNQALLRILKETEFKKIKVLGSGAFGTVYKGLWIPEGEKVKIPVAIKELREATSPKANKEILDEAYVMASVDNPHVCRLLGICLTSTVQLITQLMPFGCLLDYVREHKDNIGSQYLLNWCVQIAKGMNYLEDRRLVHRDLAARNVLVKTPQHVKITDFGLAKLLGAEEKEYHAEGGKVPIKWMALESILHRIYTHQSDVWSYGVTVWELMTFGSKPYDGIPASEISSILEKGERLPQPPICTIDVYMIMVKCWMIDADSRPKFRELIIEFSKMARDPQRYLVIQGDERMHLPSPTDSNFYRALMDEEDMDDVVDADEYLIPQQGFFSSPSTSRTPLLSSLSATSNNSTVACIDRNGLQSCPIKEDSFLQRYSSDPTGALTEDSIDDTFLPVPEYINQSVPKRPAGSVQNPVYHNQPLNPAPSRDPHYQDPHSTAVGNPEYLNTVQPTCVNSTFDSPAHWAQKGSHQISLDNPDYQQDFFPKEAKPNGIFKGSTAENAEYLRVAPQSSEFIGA

On to `CCCCOC(=O)c1c(-c2ccccc2)nn2ccccc12`, for which the 50% inhibitory concentration (IC50) in assay [1] amounted to 23.7 µM. For the same compound, the inhibition worked out at 16% in assay [2], 37% in [3], 51% in [4] and 72% in assay [5].

As for `COc1cccc2c1C(=O)c1c(O)c3c(c(O)c1C2=O)C[C@@](O)(C(=O)CO)C[C@@H]3O[C@H]1C[C@H](N)[C@H](O)[C@H](C)O1` [DOXORUBICIN], the inhibition of growth at 50 µM in the assay on MCF7 [6] worked out at 62%. For the same compound, the inhibition of growth at 1 µM with MCF7 [7] amounted to 62%.

Consider `O=c1[nH]cc(F)c(=O)[nH]1` [FLUOROURACIL], for which the inhibition of growth at 50 µM in the assay with HCT-116 [8] was 58%. In the assay with HCT-116 [9], the inhibition of growth at 20 µM was 58%.

`CC(=O)O[C@H]1C(=O)[C@@]2(C)[C@H]([C@H](OC(=O)c3ccccc3)[C@]3(O)C[C@H](OC(=O)[C@H](O)[C@@H](NC(=O)c4ccccc4)c4ccccc4)C(C)=C1C3(C)C)[C@]1(OC(C)=O)CO[C@@H]1C[C@@H]2O` [PACLITAXEL]: the figures for the inhibition of growth at 50 µM in the assay on PC-3 [10] and in the assay with A549 [12] were 72% and 78%, respectively. In addition, the inhibition of growth at 1 µM with PC-3 [11] came out at 72%; in the assay on A549 [14] it was 78%. In the assay with MCF7 [13], the outcome was Active.
